Measurements: ChEMBL document CHEMBL1146219, “Synthesis and evaluation of novel radioiodinated benzamides for malignant melanoma” (J Med Chem, 2007)

Legend:
Conditions in all cases: in vivo
Blood [1] = assay: Biodistribution in blood of B16F0 tumor bearing C57BL/6J mouse at 0.37-0.74 MBq, iv after 24 hrs; format: ADME, organism-based
Procedure, shortened: (§1)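 Female C57BL/6J mice (15-18 g) were given B16F0 cells subcutaneously in the left flank (0.1 mL of 3 × 10⁶ viable cells/mL in Ca²⁺/Mg²⁺-free PBS) at 6-7 weeks and used after ten days. [¹²³I]benzamide (0.37-0.74 MBq, 100 µL, saline) was injected via the tail vein. Groups of n = 5 were killed by CO₂ and cervical dislocation. Organs were weighed and γ-counted, and the carcass was counted too.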

[2] = Biodistribution in melanoma of B16F0 tumor bearing C57BL/6J mouse at 0.37-0.74 MBq, iv after 1 hr; format: ADME, organism-based, B16-F0; procedure, shortened: as §1
[3] = Biodistribution in melanoma of B16F0 tumor bearing C57BL/6J mouse at 0.37-0.74 MBq, iv after 6 hrs; format: ADME, organism-based, B16-F0
Procedure, shortened: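 Female C57BL/6J mice (15-18 g) carrying s.c. B16F0 flank tumors (0.1 mL of 3 × 10⁶ viable cells per mL in Ca²⁺/Mg²⁺-free PBS, inoculated at 6-7 weeks, used 10 days later). [¹²³I]tracer 0.37-0.74 MBq in saline, 100 µL, tail-vein i.v. Groups of n = 5 killed at 1-72 h. Organs weighed and γ-counted, carcass activity also counted, values as %ID/g.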

[4] = Biodistribution in melanoma of B16F0 tumor bearing C57BL/6J mouse at 0.37-0.74 MBq, iv after 24 hrs; format: ADME, organism-based, B16-F0; procedure, shortened: as §1
Liver [5] = assay: Biodistribution in liver of B16F0 tumor bearing C57BL/6J mouse at 0.37-0.74 MBq, iv after 1 hr; format: ADME, organism-based; procedure, shortened: as §1
Liver [6] = assay: Biodistribution in liver of B16F0 tumor bearing C57BL/6J mouse at 0.37-0.74 MBq, iv after 6 hrs; format: ADME, organism-based; procedure, shortened: as §1
Liver [7] = assay: Biodistribution in liver of B16F0 tumor bearing C57BL/6J mouse at 0.37-0.74 MBq, iv after 24 hrs; format: ADME, organism-based; procedure, shortened: as §1
Kidney [8] = assay: Biodistribution in kidney of B16F0 tumor bearing C57BL/6J mouse at 0.37-0.74 MBq, iv after 1 hr; format: ADME, organism-based; procedure, shortened: as §1
Kidney [9] = assay: Biodistribution in kidney of B16F0 tumor bearing C57BL/6J mouse at 0.37-0.74 MBq, iv after 6 hrs; format: ADME, organism-based; procedure, shortened: as §1
Kidney [10] = assay: Biodistribution in kidney of B16F0 tumor bearing C57BL/6J mouse at 0.37-0.74 MBq, iv after 24 hrs; format: ADME, organism-based; procedure, shortened: as §1
Lung [11] = assay: Biodistribution in lung of B16F0 tumor bearing C57BL/6J mouse at 0.37-0.74 MBq, iv after 1 hr; format: ADME, organism-based; procedure, shortened: as §1
Lung [12] = assay: Biodistribution in lung of B16F0 tumor bearing C57BL/6J mouse at 0.37-0.74 MBq, iv after 6 hrs; format: ADME, organism-based; procedure, shortened: as §1
Lung [13] = assay: Biodistribution in lung of B16F0 tumor bearing C57BL/6J mouse at 0.37-0.74 MBq, iv after 24 hrs; format: ADME, organism-based; procedure, shortened: as §1
Heart [14] = assay: Biodistribution in heart of B16F0 tumor bearing C57BL/6J mouse at 0.37-0.74 MBq, iv after 1 hr; format: ADME, organism-based; procedure, shortened: as §1
Heart [15] = assay: Biodistribution in heart of B16F0 tumor bearing C57BL/6J mouse at 0.37-0.74 MBq, iv after 6 hrs; format: ADME, organism-based; procedure, shortened: as §1
Heart [16] = assay: Biodistribution in heart of B16F0 tumor bearing C57BL/6J mouse at 0.37-0.74 MBq, iv after 24 hrs; format: ADME, organism-based; procedure, shortened: as §1
Brain [17] = assay: Biodistribution in brain of B16F0 tumor bearing C57BL/6J mouse at 0.37-0.74 MBq, iv after 1 hr; format: ADME, organism-based; procedure, shortened: as §1
Brain [18] = assay: Biodistribution in brain of B16F0 tumor bearing C57BL/6J mouse at 0.37-0.74 MBq, iv after 6 hrs; format: ADME, organism-based; procedure, shortened: as §1
Blood [19] = assay: Biodistribution in blood of B16F0 tumor bearing C57BL/6J mouse at 0.37-0.74 MBq, iv after 1 hr; format: ADME, organism-based; procedure, shortened: as §1
Blood [20] = assay: Biodistribution in blood of B16F0 tumor bearing C57BL/6J mouse at 0.37-0.74 MBq, iv after 6 hrs; format: ADME, organism-based; procedure, shortened: as §1
Brain [21] = assay: Biodistribution in brain of B16F0 tumor bearing C57BL/6J mouse at 0.37-0.74 MBq, iv after 24 hrs; format: ADME, organism-based; procedure, shortened: as §1

Compound | Drug uptake (Blood [1]) | Drug uptake [2] | Drug uptake [3] | Drug uptake [4] | Drug uptake (Liver [5]) | Drug uptake (Liver [6]) | Drug uptake (Liver [7]) | Drug uptake (Kidney [8]) | Drug uptake (Kidney [9]) | Drug uptake (Kidney [10]) | Drug uptake (Lung [11]) | Drug uptake (Lung [12]) | Drug uptake (Lung [13]) | Drug uptake (Heart [14]) | Drug uptake (Heart [15]) | Drug uptake (Heart [16]) | Drug uptake (Brain [17]) | Drug uptake (Brain [18]) | Drug uptake (Blood [19]) | Drug uptake (Blood [20]) | further results
CCN(CC)CCNC(=O)c1cc([123I])c(NS(C)(=O)=O)cc1OC | 0.01 % ID/g | 5.4 % ID/g | 3.6 % ID/g | 1.7 % ID/g | 2.3 % ID/g | 1.2 % ID/g | 0.28 % ID/g | 1.3 % ID/g | 0.49 % ID/g | 0.06 % ID/g | 0.67 % ID/g | 0.38 % ID/g | 0.03 % ID/g | 0.42 % ID/g | 0.19 % ID/g | 0.04 % ID/g | 0.05 % ID/g | 0.02 % ID/g | 0.77 % ID/g | 0.49 % ID/g | 
CCCN(CCC)CCCCNC(=O)c1cc([123I])c(NC(C)=O)cc1OC | 0.15 % ID/g | 8 % ID/g | 6.8 % ID/g | 5.1 % ID/g | 7.3 % ID/g | 1.8 % ID/g | 0.64 % ID/g | 14.1 % ID/g | 1 % ID/g | 0.18 % ID/g | 1.7 % ID/g | 0.8 % ID/g | 0.14 % ID/g | 0.93 % ID/g | 0.49 % ID/g | 0.14 % ID/g | 0.07 % ID/g | 0.05 % ID/g | 1.7 % ID/g | 1.1 % ID/g | Drug uptake (Brain [21]): 0.01 % ID/g
CCCN(CCC)CCCCNC(=O)c1ccc([123I])cc1 | 0.08 % ID/g | 6.2 % ID/g | 7.5 % ID/g | 6.9 % ID/g | 49.1 % ID/g | 33 % ID/g | 2.9 % ID/g | 8.6 % ID/g | 5.4 % ID/g | 0.52 % ID/g | 8.2 % ID/g | 3.9 % ID/g | 0.39 % ID/g | 1.9 % ID/g | 0.81 % ID/g | 0.12 % ID/g | 0.5 % ID/g | 0.17 % ID/g | 0.52 % ID/g | 0.35 % ID/g | Drug uptake (Brain [21]): 0.04 % ID/g
CCCCNCCCCNC(=O)c1cc([123I])c(NC(C)=O)cc1OC | 0.05 % ID/g | 3.4 % ID/g | 3.4 % ID/g | 2.2 % ID/g | 6 % ID/g | 1.3 % ID/g | 0.45 % ID/g | 3.26 % ID/g | 0.46 % ID/g | 0.05 % ID/g | 2 % ID/g | 0.45 % ID/g | 0.04 % ID/g | 0.64 % ID/g | 0.28 % ID/g | 0.06 % ID/g | 0.04 % ID/g | 0.02 % ID/g | 0.84 % ID/g | 0.47 % ID/g | 
CCN(CC)CCNC(=O)c1ccccc1[123I] | 0.06 % ID/g | 7.1 % ID/g | 8.8 % ID/g | 3 % ID/g | 6.8 % ID/g | 0.73 % ID/g | 0.1 % ID/g | 6.8 % ID/g | 0.76 % ID/g | 0.06 % ID/g | 4.5 % ID/g | 0.82 % ID/g | 0.09 % ID/g | 2 % ID/g | 0.4 % ID/g | 0.07 % ID/g | 1.3 % ID/g | 0.11 % ID/g | 1.9 % ID/g | 1.2 % ID/g | Drug uptake (Brain [21]): 0.01 % ID/g
COc1cc(NC(C)=O)c([123I])cc1C(=O)NCCCCN1CC2CCC1C2 (configuration not stated) | 0.02 % ID/g | 3.4 % ID/g | 2.8 % ID/g | 1.4 % ID/g | 7.1 % ID/g | 0.8 % ID/g | 0.19 % ID/g | 3.7 % ID/g | 0.67 % ID/g | 0.03 % ID/g | 2.6 % ID/g | 0.68 % ID/g | 0.04 % ID/g | 0.94 % ID/g | 0.3 % ID/g | 0.03 % ID/g | 0.08 % ID/g | 0.03 % ID/g | 1.92 % ID/g | 0.78 % ID/g | 
CCN(CC)CCNC(=O)c1cc([123I])c(NS(=O)(=O)c2ccc(C)cc2)cc1OC | 0.05 % ID/g | 4.2 % ID/g | 2.6 % ID/g | 1.4 % ID/g | 3.8 % ID/g | 1.5 % ID/g | 0.21 % ID/g | 1.2 % ID/g | 0.36 % ID/g | 0.06 % ID/g | 0.62 % ID/g | 0.22 % ID/g | 0.05 % ID/g | 0.28 % ID/g | 0.11 % ID/g | 0.03 % ID/g | 0.03 % ID/g |  | 0.74 % ID/g | 0.33 % ID/g | 
